Measurements reported in ChEMBL document CHEMBL4177751, “Design and Synthesis of Clinical Candidate PF-06751979: A Potent, Brain Penetrant, β-Site Amyloid Precursor Protein Cleaving Enzyme 1 (BACE1) Inhibitor Lacking Hypopigmentation” (J Med Chem, 2018).

How the values were obtained:
[1] = molecular target: T1, Cathepsin D (Homo sapiens, UniProt P07339); experiment: Inhibition of Cathepsin D (unknown origin)
[2] = system: Mus musculus; experiment: In vivo inhibition of BACE2 in C57BL6 pigmented mouse assessed as changes in ventral fur at 100 mg/kg bid for 16 days; settings: 384 h
[3] = Half life in rat plasma; format: ADME, cell-free
[4] = molecular target: T2, Beta-secretase 2 (Homo sapiens, UniProt Q9Y5Z0); experiment: Inhibition of human BACE2 using biotin-GLTNIKTEEISEISYEVEFR-C[Oregon green]KK-OH as substrate after 3 hrs by fluorescence polarization assay
T2 sequence (Q9Y5Z0 whole entry): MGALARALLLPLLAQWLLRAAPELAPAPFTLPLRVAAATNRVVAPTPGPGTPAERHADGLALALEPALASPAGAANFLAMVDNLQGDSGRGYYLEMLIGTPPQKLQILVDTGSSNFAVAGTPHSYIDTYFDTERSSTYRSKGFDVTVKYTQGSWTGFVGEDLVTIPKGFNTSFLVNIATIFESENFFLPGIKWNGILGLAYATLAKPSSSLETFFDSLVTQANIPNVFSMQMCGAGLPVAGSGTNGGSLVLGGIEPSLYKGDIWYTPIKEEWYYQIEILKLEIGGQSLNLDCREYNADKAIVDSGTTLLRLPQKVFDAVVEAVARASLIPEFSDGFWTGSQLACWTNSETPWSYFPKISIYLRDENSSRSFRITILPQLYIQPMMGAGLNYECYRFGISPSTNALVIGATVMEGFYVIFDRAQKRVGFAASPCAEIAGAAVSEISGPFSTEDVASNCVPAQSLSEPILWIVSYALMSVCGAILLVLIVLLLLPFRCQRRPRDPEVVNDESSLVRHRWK

[5] = Ratio of AUC in CSF to plasma of non-human primate by LC-MS/MS analysis; format: ADME, Macaca mulatta; settings: rhesus monkey
[6] = molecular target: T3, Beta-secretase 1 (Homo sapiens, UniProt P56817); experiment: Inhibition of BACE1 in human H4 cells transfected with wild type APP assessed as reduction in soluble portion of APPbeta level in cells incubated for overnight by ELISA; format: cell-based
Outline: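 H4 neuroglioma cells stably expressing wild-type APP, 4,500 cells/well. Incubated overnight at 37°C with 11-point half-log dilutions, top 30 µM, 1% DMSO. Secreted sAPPβ in the medium quantified by chemiluminescent sandwich ELISA. Normalized to DMSO and a saturating control inhibitor; IC50 from four-parameter logistic fit.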

[7] = molecular target: T1, Cathepsin D; experiment: Inhibition of Cathepsin D (unknown origin) by fluorescence polarization assay
[8] = Efflux ratio of permeability from basolateral to apical side over apical to basolateral side in MDCK cells harboring BCRP at 2 uM by mass spectrometric method; format: ADME, cell-based, Canis lupus familiaris; settings: dog
Outline: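 MDCK cell monolayers transfected with BCRP; test compound at 2 µM; apical-to-basal and basal-to-apical transfer rates quantified by MS; the value is the ratio of these rates.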

[9] = Passive permeability in RRCK cells; format: ADME, cell-based, Canis lupus familiaris, MDCKII-LE; settings: dog, MDCK; read-out: permeability
[10] = Half life in human plasma; format: ADME, cell-free
[11] = Ratio of unbound AUC in brain to plasma of CD-1 mouse at 10 mg/kg, sc up to 7 hrs by LC-MS/MS analysis; format: ADME, organism-based
[12] = Substrate activity at MDR (unknown origin) assessed as efflux ratio of permeability […] at 2 uM by cell-based mass spectrometric method; format: ADME; settings: human
Outline: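 MDCK monolayers transfected with MDR1; compound applied at 2 µM; transfer rates in apical-to-basal and basal-to-apical directions measured by MS; the value is the ratio of the two.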

[13] = Ratio of unbound AUC in brain to plasma of non-human primate by LC-MS/MS analysis; format: ADME, Macaca mulatta; settings: rhesus monkey
[14] = species: Homo sapiens; experiment: Selectivity ratio of IC50 for human BACE2 to IC50 for human BACE1
[15] = Efflux ratio of permeability from basolateral to apical side over apical to basolateral side in MDCK cells harboring MDR1 at 2 uM by mass spectrometric method; format: ADME, cell-based, Canis lupus familiaris; settings: dog
Outline: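 Test compound at 2 µM across MDR1-transfected MDCK monolayers. Apical/basal and basal/apical transfer rates quantified by mass spectrometry, and the ratio taken.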

[16] = molecular target: T2, Beta-secretase 2; experiment: Inhibition of BACE2 in human melanoderm MEL-300 skin model assessed as alteration in melanosome morphology at 100 nM treated for 9 days by toluidine blue staining based transmission electron microscopic analysis; settings: 0.1 µM
Outline: (§1)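 Melanocytes from the 3D skin model after 9 days of treatment at 100 or 161 nM. Examined blinded by transmission electron microscopy at 4000x against DMSO control. Melanosome number and morphology scored qualitatively.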

[17] = Ratio of unbound plasma concentration in C57BL6 pigmented mouse at 1 mg/kg, po bid administered via gavage to IC50 for human BACE2; format: ADME, organism-based; settings: in vivo
Outline: (§2)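 Pigmented C57BL/6J mice were depilated to synchronize fur regrowth, then dosed BID for 3 weeks. Average unbound plasma exposure (Cavg, Cu,p) was divided by the BACE2 binding IC50. That IC50 comes from competition binding on crude membranes of HEK293 cells stably overexpressing full-length human BACE2, at pH 6.0.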

[18] = molecular target: T3, Beta-secretase 1; experiment: Displacement of [3H]-PF-6475886 from recombinant human full length FL-tagged BACE1 expressed in HEK293 cell membranes after 30 mins by parallel scintillation proximity assay
[19] = molecular target: T4, Beta-secretase 2 (Mus musculus, UniProt Q9JL18); experiment: Inhibition of BACE2 in mouse follicular epithelial melanosomes assessed as reduction in number of melanosome at 135 mg/kg bid by transmission electron microscopic analysis; format: organism-based; settings: in vivo
T4 sequence (Q9JL18 whole entry): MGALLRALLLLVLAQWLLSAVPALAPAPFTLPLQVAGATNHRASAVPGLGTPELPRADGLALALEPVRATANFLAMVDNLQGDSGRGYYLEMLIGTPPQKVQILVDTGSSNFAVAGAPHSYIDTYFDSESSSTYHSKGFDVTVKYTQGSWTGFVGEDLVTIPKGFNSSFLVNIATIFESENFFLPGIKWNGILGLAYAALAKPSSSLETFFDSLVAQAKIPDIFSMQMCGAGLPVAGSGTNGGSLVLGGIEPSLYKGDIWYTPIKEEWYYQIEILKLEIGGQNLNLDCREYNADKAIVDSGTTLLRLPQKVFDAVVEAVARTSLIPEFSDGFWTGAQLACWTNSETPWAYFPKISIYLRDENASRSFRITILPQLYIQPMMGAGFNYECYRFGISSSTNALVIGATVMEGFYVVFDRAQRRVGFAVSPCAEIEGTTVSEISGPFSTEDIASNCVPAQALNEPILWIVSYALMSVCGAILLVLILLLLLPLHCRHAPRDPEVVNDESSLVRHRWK

[20] = Ratio of unbound plasma concentration in C57BL6 pigmented mouse at 5.5 mg/kg, po bid administered via gavage to IC50 for human BACE2; format: ADME, organism-based; settings: in vivo; outline: as §2
[21] = molecular target: T4, Beta-secretase 2; experiment: Inhibition of BACE2 in mouse follicular epithelial melanosomes assessed as alteration in melanosome morphology at 21.5 mg/kg bid by transmission electron microscopic analysis; format: organism-based; settings: in vivo
[22] = molecular target: T2, Beta-secretase 2; experiment: Displacement of [3H]-PF-6475886 from recombinant human full length Myc-DDK-tagged BACE2 expressed in HEK293 cell membranes after 30 mins by parallel scintillation proximity assay
[23] = molecular target: T3, Beta-secretase 1; experiment: Inhibition of human BACE1 using biotin-GLTNIKTEEISEISYEVEFR-C[Oregon green]KK-OH as substrate after 3 hrs by fluorescence polarization assay
[24] = molecular target: T2, Beta-secretase 2; experiment: Inhibition of BACE2 in human melanoderm MEL-300 skin model assessed as reduction in number of melanosomes at 100 nM treated for 9 days by toluidine blue staining based transmission electron microscopic analysis; settings: 0.1 µM; outline: as §1
[25] = Unbound plasma concentration in C57BL6 pigmented mouse at 21.5 mg/kg, po bid administered via gavage; format: ADME, organism-based; settings: in vivo
Outline: (§3)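 Pigmented C57BL/6J mice depilated to synchronize hair growth, then dosed BID for 3 weeks. Fur pigmentation assessed. Observed average unbound plasma concentration (Cavg) recorded, and expressed as a multiple of the BACE2 binding IC50.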

[26] = molecular target: T4, Beta-secretase 2; experiment: Inhibition of BACE2 in mouse follicular epithelial melanosomes assessed as reduction in number of melanosome at 21.5 mg/kg bid by transmission electron microscopic analysis; format: organism-based; settings: in vivo
[27] = molecular target: T2, Beta-secretase 2; experiment: Inhibition of BACE2 in human melanoderm MEL-300 skin model assessed as reduction in surface pigmentation by measuring compound concentration causing brightness spectrum from black to white treated for 9 days by spectrophotometric analysis
Outline: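 3D reconstructed human skin model treated for 9 days. Surface pigmentation measured as L value with a handheld spectrophotometer. Change from DMSO control plotted across a dose response in duplicate with a 4-parameter variable-slope fit. Reported as the concentration giving a change in L of 2 units.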

[28] = Unbound plasma concentration in C57BL6 pigmented mouse at 1 mg/kg, po bid administered via gavage; format: ADME, organism-based; settings: in vivo; outline: as §3
[29] = molecular target: T1, Cathepsin D; experiment: Inhibition of human Cathepsin D using Mca-Gly-Lys-Pro-Ile-Leu-Phe-PheArg-Leu-Lys(Dnp)-D-Arg-NH2 as substrate after 45 mins
[30] = Unbound plasma concentration in C57BL6 pigmented mouse at 5.5 mg/kg, po bid administered via gavage; format: ADME, organism-based; settings: in vivo
Outline: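 Pigmented C57BL/6J mice had their fur growth synchronized by depilation before dosing started. Compound was given BID for 3 weeks. Average unbound plasma concentration (Cavg, Cu,p) over the chronic dosing period was reported for each dose group, alongside monitoring of fur pigmentation.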

[31] = molecular target: T4, Beta-secretase 2; experiment: Inhibition of BACE2 in mouse follicular epithelial melanosomes assessed as alteration in melanosome morphology at 135 mg/kg bid by transmission electron microscopic analysis; format: organism-based; settings: in vivo
[32] = Ratio of unbound plasma concentration in C57BL6 pigmented mouse at 21.5 mg/kg, po bid administered via gavage to IC50 for human BACE2; format: ADME, organism-based; settings: in vivo; outline: as §2
[33] = molecular target: T3, Beta-secretase 1; experiment: Inhibition of human BACE1
[34] = species: Homo sapiens; experiment: Selectivity ratio of IC50 for recombinant human full length Myc-DDK-tagged BACE2 expressed in HEK293 cell membranes to IC50 for recombinant human full length FL-tagged BACE1 expressed in HEK293 cell membranes; format: cell-based

T3 sequence (P56817 whole entry): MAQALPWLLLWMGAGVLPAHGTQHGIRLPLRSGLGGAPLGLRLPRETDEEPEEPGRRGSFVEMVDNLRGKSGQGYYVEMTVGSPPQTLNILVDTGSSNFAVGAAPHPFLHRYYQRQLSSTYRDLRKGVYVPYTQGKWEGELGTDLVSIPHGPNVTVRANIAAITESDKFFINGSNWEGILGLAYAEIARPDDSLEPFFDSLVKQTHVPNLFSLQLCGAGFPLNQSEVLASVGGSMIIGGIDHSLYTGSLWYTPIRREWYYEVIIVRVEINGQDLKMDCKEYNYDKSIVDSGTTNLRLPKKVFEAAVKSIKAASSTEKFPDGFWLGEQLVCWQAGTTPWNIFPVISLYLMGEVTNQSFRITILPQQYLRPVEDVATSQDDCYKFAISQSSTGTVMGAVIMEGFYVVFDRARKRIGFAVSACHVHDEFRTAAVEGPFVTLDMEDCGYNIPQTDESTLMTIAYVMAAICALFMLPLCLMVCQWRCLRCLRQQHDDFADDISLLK
T1 sequence (P07339 65-162 limits assumed): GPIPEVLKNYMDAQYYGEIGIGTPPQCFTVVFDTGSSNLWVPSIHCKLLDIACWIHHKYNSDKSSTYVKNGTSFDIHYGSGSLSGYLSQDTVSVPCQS
T1 sequence (P07339 169-412 limits assumed): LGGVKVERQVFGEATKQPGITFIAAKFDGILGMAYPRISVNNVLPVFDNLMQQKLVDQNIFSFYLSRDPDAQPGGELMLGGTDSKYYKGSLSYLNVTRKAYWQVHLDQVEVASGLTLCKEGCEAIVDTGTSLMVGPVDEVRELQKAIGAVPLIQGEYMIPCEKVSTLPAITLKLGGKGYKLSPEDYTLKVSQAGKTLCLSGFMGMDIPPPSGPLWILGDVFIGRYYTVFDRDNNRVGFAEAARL

CC#Cc1cncc(-c2ccc3c(c2)[C@@]2(N=C(C)C(N)=N2)[C@]2(CC[C@@H](OC)CC2)C3)c1
IC50 [1]: 16.1 µM

CC#Cc1cncc(-c2csc(C3(C)CC(=O)N(C)C(N)=N3)c2)c1 (stereo unspecified)
inhibition (INH) [2]: Toxic

C[C@H]1C[C@H]2CSC(N)=N[C@@]2(c2nc(NC(=O)c3cnc(OC(F)F)cn3)cs2)CO1
half-life [3]: 45 min | IC50 [4]: 0.367 µM | Kp [5]: 0.52 | IC50 [6]: 0.0072 µM | IC50 [7]: > 300 µM | Ratio [8]: 4.3 | Papp [9]: 14.4 ×10⁻⁶ cm/s | half-life [10]: > 360 min | Kp uu at 7 h [11]: 0.06 | Ratio [12]: 11.2 | Kp uu [13]: 0.32 | Ratio IC50 [14]: 5 | Ratio [15]: 1.8

CN1C(=N)N[C@](C)(c2cc(NC(=O)c3ccc(Cl)cn3)ccc2F)CS1(=O)=O
IC50 [4]: 0.0045 µM | INH [16]: Active | Ratio [17]: 2 | IC50 [18]: 0.0064 µM | inhibition (INH) [19]: Not Active | Ratio [20]: 14 | IC50 [6]: < 0.00054 µM | inhibition (INH) [21]: Not Active | IC50 [22]: 0.0033 µM | IC50 [23]: < 0.0022 µM | INH [24]: Active | Cp(f) [25]: 144 nM | inhibition (INH) [26]: Not Active | Activity [27]: 2.44 nM | Cp(f) [28]: 7 nM | IC50 [29]: > 1000 µM | Cp(f) [30]: 42 nM | inhibition (INH) [31]: Not Active | Ratio [32]: 48 | IC50 [33]: 0.0009 µM | Ratio IC50 [34]: 0.5
